For three compounds, MST and ILS results are on record in ChEMBL document CHEMBL1123076, “Synthesis and biological evaluation of 9-[5'-(2-oxo-1,3,2-oxazaphosphorinan-2-yl)-beta-D-arabinosyl]ade nine and 9-[5'-(2-oxo-1,3,2-dioxaphosphorinan-2-yl)-beta-D-arabinosyl]ade nine: potential neutral precursors of 9-[beta-D-arabinofuranosyl]adenine 5'-monophosphate” (1985).

Type in all cases: functional
Assay [1] concerns Mus musculus. Briefly: Antitumor activity was evaluated as median survival time in BDF1 mice (six mice per group) implanted intraperitoneally with P-388 leukemia cells (10e6 )at a dose of 600 mg/Kg,. In short, it runs like this:
(§1)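 Male BDF1 mice (average weight 23 g) inoculated ip with 10^6 P-388 leukemia cells on day 0; leukemia maintained by weekly ip passage in female DBA/2 mice. Compound in sterile 0.9% saline given ip once daily for 9 consecutive days starting 24 h after implantation; controls received saline alone. Animals observed for 60 days or until death; median survival time recorded.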

In assay [2] the test system is Mus musculus. The experiment in a line: Antitumor activity was evaluated as percent increase in life span in BDF1 mice (six mice per group) implanted intraperitoneally with P-388 leukemia cells (10e6 )at a dose of 600 mg/Kg,. Conditions: P388, ip. In a few lines:
(§2)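 Male BDF1 mice (average weight 23 g) implanted ip with 10^6 P-388 cells on day 0. Treatment in sterile 0.9% saline given ip daily for 9 days starting 24 h after implantation; saline-only controls. Animals observed up to 60 days. Median survival of treated (T) vs controls (C) expressed as %ILS = (T/C − 1) × 100; significance at P < 0.05.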

For assay [3], the system named is Mus musculus. Briefly: Antitumor activity was evaluated as median survival time in BDF1 mice (six mice per group) implanted intraperitoneally with P-388 leukemia cells (10e6 )at a dose of 500 mg/Kg,. In short, it runs like this: as §1
For assay [4], the system named is Mus musculus. The experiment in a line: Antitumor activity was evaluated as percent increase in life span in BDF1 mice (six mice per group) implanted intraperitoneally with P-388 leukemia cells (10e6 )at a dose of 100 mg/Kg,. The note with it: P388, ip. In a few lines: as §2
Assay [5] deals with Mus musculus. Briefly: Antitumor activity was evaluated as median survival time in BDF1 mice (six mice per group) implanted intraperitoneally with P-388 leukemia cells (10e6 )at a dose of 100 mg/Kg,. In short, it runs like this: as §1
The subject of assay [6] is Mus musculus. The experiment in a line: Antitumor activity was evaluated as percent increase in life span in BDF1 mice (six mice per group) implanted intraperitoneally with P-388 leukemia cells (10e6 )at a dose of 300 mg/Kg,. Conditions: P388, ip. In short, it runs like this: as §2
Assay [7] relates to Mus musculus. Briefly: Antitumor activity was evaluated as median survival time in BDF1 mice (six mice per group) implanted intraperitoneally with P-388 leukemia cells (10e6 )at a dose of 300 mg/Kg,. In short, it runs like this: as §1
The subject of assay [8] is Mus musculus. The experiment in a line: Antitumor activity was evaluated as percent increase in life span in BDF1 mice (six mice per group) implanted intraperitoneally with P-388 leukemia cells (10e6 )at a dose of 500 mg/Kg,. The note with it: P388, ip. In a few lines:
as §2

For `Nc1ncnc2c1ncn2[C@@H]1O[C@H](CO)[C@@H](O)[C@H]1O` [ADENOSINE], the MST in assay [1] stood at 12 days. In assay [2], the ILS at 600 mg/kg amounted to 33%.
Turning to `Nc1ncnc2c1ncn2C1O[C@H](COP2(=O)NCCCO2)[C@@H](O)[C@@H]1O` (stereo not given in full), the MST in assay [3] was 8 days; in assay [5], 12 days; in assay [7] it was 12 days. The ILS at 100 mg/kg in assay [4] was determined as 33%. Besides, the ILS at 300 mg/kg in assay [6] is 33%. The ILS at 500 mg/kg in assay [8] is -11%.
With `Nc1ncnc2c1ncn2C1O[C@H](COP2(=O)OCCCO2)[C@@H](O)[C@@H]1O` (stereo not given in full), the ILS at 100 mg/kg in assay [4] stood at 0%. Further, the MST in assay [5] stood at 9 days.
